Measurements published in ChEMBL document CHEMBL5055635, “High-Throughput Crystallography Reveals Boron-Containing Inhibitors of a Penicillin-Binding Protein with Di- and Tricovalent Binding Modes” (J Med Chem, 2021).
The source made the active and inactive calls. The rule behind the calls is not given here.

How the values were obtained:
Pseudomonas aeruginosa [1] = assay: Inhibition of Pseudomonas aeruginosa PBP3 using (2-((benzoyl-D-alanyl)thio)acetic acid) as a substrate assessed as residual activity by measuring substrate turnover at 100 uM incubated for 1 hr followed by substrate addition by absorbance based assay relative to control
How it was run: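 PaPBP3 (400 nM; 200 nM final) incubated with compound for 1 h at 30 °C in 100 mM sodium phosphate pH 7 with 0.01% Triton. S2d and DTNB (1 mM each, final) were then added, and A412 was followed at 30 °C. Initial rates were corrected for non-enzymatic hydrolysis, measured with 1 mM aztreonam. Residual activity is the percentage of the untreated control. Three technical replicates, standard error.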

Pseudomonas aeruginosa [2] = assay: Antimicrobial activity against permeabilized Pseudomonas aeruginosa assessed as bacterial growth inhibition incubated for 18 hrs by CLSI protocol based broth microdilution method; type: functional; conditions: dose 150 µM
Escherichia coli [3] = assay: Antimicrobial activity against Escherichia coli […] assessed as bacterial growth inhibition incubated for 18 hrs by CLSI protocol based broth microdilution method; type: functional
Pseudomonas aeruginosa [4] = assay: Antimicrobial activity against Pseudomonas aeruginosa PAO1 assessed as bacterial growth inhibition incubated for 18 hrs by CLSI protocol based broth microdilution method; type: functional
Pseudomonas aeruginosa [5] = assay: Inhibition of Pseudomonas aeruginosa PBP3 using bocillin FL as a fluorogenic substrate assessed as residual activity at 100 uM preincubated for 1 hr followed by substrate addition measured after 30 mins by fluorescence anisotropy assay relative to control
How it was run: (§1)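 Purified PBP (60 nM) preincubated with compound for 1 h at 30 °C in 100 mM sodium phosphate pH 7 with 0.01% Triton. BOCILLIN FL (30 nM) was then added, and fluorescence anisotropy was read after 30 min. Residual activity is the percentage of the uninhibited control. Run in triplicate.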

Pseudomonas aeruginosa [6] = assay: Reversible inhibition of Pseudomonas aeruginosa PBP3 using nitrocefin as substrate assessed as increase in irreversibly bound ceftazidime IC50 by two-fold dilution assay; conditions: dose 150.0 µM
Pseudomonas aeruginosa [7] = assay: Inhibition of Pseudomonas aeruginosa PBP3 at 1 mM using bocillin FL as a fluorogenic substrate preincubated for 0 to 60 mins followed by substrate addition measured after 30 mins by fluorescence anisotropy assay; conditions: time 0-60 min
How it was run: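 PaPBP3 preincubated with compound for 0, 30 or 60 min before BOCILLIN FL was added to start the reaction. Otherwise the standard FA competition format: 60 nM protein, 30 nM BOCILLIN FL, pH 7 sodium phosphate with 0.01% Triton, 30 °C.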

Haemophilus influenzae [8] = assay: Antimicrobial activity against Haemophilus influenzae ATCC 49766 assessed as bacterial growth inhibition incubated for 18 hrs by CLSI protocol based broth microdilution method; type: functional
Haemophilus influenzae [9] = assay: Inhibition of Haemophilus influenzae PBP3 assessed as residual activity at 1 mM preincubated for 1 hr followed by substrate addition measured after 30 mins by fluorescence anisotropy assay relative to control; how it was run: as §1
Acinetobacter baumannii [10] = assay: Inhibition of Acinetobacter baumannii PBP3 assessed as residual activity at 1 mM preincubated for 1 hr followed by substrate addition measured after 30 mins by fluorescence anisotropy assay relative to control; how it was run: as §1
Pseudomonas aeruginosa [11] = assay: Synergistic antimicrobial activity against Pseudomonas aeruginosa PAO1 assessed as bacterial growth inhibition in presence of piperacillin incubated for 18 hrs by checkerboard titration method; type: functional, organism-based
Escherichia coli [12] = assay: Synergistic antimicrobial activity against Escherichia coli […] assessed as bacterial growth inhibition in presence of piperacillin incubated for 18 hrs by checkerboard titration method; type: functional, organism-based
Neisseria gonorrhoeae [13] = assay: Antimicrobial activity against Neisseria gonorrhoeae ATCC 49226 assessed as bacterial growth inhibition incubated for 18 hrs by CLSI protocol based broth microdilution method; type: functional
Neisseria gonorrhoeae [14] = assay: Inhibition of Neisseria gonorrhoeae PBP2 assessed as residual activity at 1 mM preincubated for 1 hr followed by substrate addition measured after 30 mins by fluorescence anisotropy assay relative to control; how it was run: as §1
Escherichia coli [15] = assay: Inhibition of Escherichia coli PBP3 assessed as residual activity at 1 mM preincubated for 1 hr followed by substrate addition measured after 30 mins by fluorescence anisotropy assay relative to control; how it was run: as §1
Acinetobacter baumannii [16] = assay: Antimicrobial activity against Acinetobacter baumannii ATCC 19606 assessed as bacterial growth inhibition incubated for 18 hrs by CLSI protocol based broth microdilution method; type: functional; conditions: ATCC 19606 = CIP 70.34 = JCM 6841
Pseudomonas aeruginosa [17] = assay: Inhibition of Pseudomonas aeruginosa PBP3 using bocillin FL as a fluorogenic substrate assessed as residual activity at 1 mM preincubated for 1 hr followed by substrate addition measured after 30 mins by fluorescence anisotropy assay relative to control; how it was run: as §1

SMILES	MIC (Pseudomonas aeruginosa [2])	MIC (Escherichia coli [3])	MIC (Pseudomonas aeruginosa [4])	Activity (Pseudomonas aeruginosa [17])	further results
COC(=O)[C@H](NC(=O)c1ccc2c(c1)B(O)OC2)c1ccccc1	> 64 µg/mL	> 64 µg/mL	> 64 µg/mL	–	Activity (Pseudomonas aeruginosa [1]): > 90%; Activity (Pseudomonas aeruginosa [5]): > 90%
CN1CCN(C(=O)CNC(=O)c2ccc3c(c2)B(O)OC3CC(=O)O)CC1=O (stereo unspecified)	> 64 µg/mL	> 64 µg/mL	> 64 µg/mL	–	–
O=C(c1ccc2c(c1)B(O)OC2)N(Cc1ccccc1)Cc1ccccc1	> 64 µg/mL	> 64 µg/mL	> 64 µg/mL	–	Activity (Pseudomonas aeruginosa [5]): 87%
NC(=O)[C@H](NC(=O)c1ccc2c(c1)B(O)OC2CC(=O)O)c1ccccc1 (stereo partly specified)	> 64 µg/mL	> 64 µg/mL	> 64 µg/mL	–	inhibition (Pseudomonas aeruginosa [6]): inactive; inhibition (Pseudomonas aeruginosa [7]): inactive; MIC (Haemophilus influenzae [8]): > 64 µg/mL; Activity (Haemophilus influenzae [9]): 32%; Activity (Acinetobacter baumannii [10]): 73%; Activity (Pseudomonas aeruginosa [11]): inactive; Activity (Escherichia coli [12]): inactive; MIC (Neisseria gonorrhoeae [13]): > 64 µg/mL; Activity (Neisseria gonorrhoeae [14]): > 90%; Activity (Escherichia coli [15]): > 90%; MIC (Acinetobacter baumannii [16]): > 64 µg/mL
O=C(O)C[C@@H]1OB(O)c2ccc(OCc3ccccc3)cc21	–	–	–	20%	–
O=C1CN(C(=O)CNC(=O)c2ccc3c(c2)B(O)OC3)CCN1	–	–	–	> 90%	–
OB(O)c1cccc(-c2nnn[nH]2)c1	–	–	–	82%	–
CN1CCN(C(=O)CNC(=O)c2ccc3c(c2)B(O)OC3)CC1=O	–	–	–	> 90%	–
CN1CCN(C(=O)[C@@H](Cc2ccccc2)NC(=O)c2ccc3c(c2)B(O)OC3)CC1=O	–	–	–	> 90%	–
